The list is not random: actives were taken first. Their share in the collection is about 2.2%.
C8 TRAIL sens = viability loss with TRAIL in NB7+C8 cells, primary screen, TRAIL sensitizer project, cell-based, ATPlite luminescence; AID 624354, 2012; inhibition (viability loss, TRAIL sensitization), % at 10 µM; hit rate 1% among 360,000;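 active = compounds causing at least 50% loss of cell viability in the single-dose screen, relative to plate controls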
PPC-1+TRAIL kill = compounds killing PPC-1 cancer cells with TRAIL present, primary screen, TRAIL potentiator project, ATPLite luminescence, uHTS; hit rate 0.41% among 220,000; cell killing (% activity), % at 4 µM or 5 µM; AID 1443, 2008; PPC-1 cells + TRAIL, ATPLite viability luminescence;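 active = cell killing above 50% in the first pass at 4 µM, then a duplicate retest at 5 µM averaging 50% or more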;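 note: plate controls were cells with TRAIL plus DMSO for no effect and medium-only wells lacking cells for full effect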
NF-kB expr up = activators of NF-kB expression in neurons, primary screen, cell-based, HTS; human neuronal cells, NF-kB reporter expression; hits give high values; fold change at 12.5 µM; hit rate 1.6% among 190,000; AID 1239, 2008; in the data active = fold change above about 3.3
FLuc inh counter = firefly luciferase enzyme inhibitors, primary screen, artefact control for luciferase-based inhibitor screens, biochemical, luminescence, ATPLite | 10 min | hit rate 1.5% among 200,000 | inhibition, % at 10 µM | Luciferin 4-monooxygenase (Photinus pyralis), P08659;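 active = inhibition above about 50% when tested at 10 µM, limit read from the data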
Target sequence (P08659 whole entry, looked up): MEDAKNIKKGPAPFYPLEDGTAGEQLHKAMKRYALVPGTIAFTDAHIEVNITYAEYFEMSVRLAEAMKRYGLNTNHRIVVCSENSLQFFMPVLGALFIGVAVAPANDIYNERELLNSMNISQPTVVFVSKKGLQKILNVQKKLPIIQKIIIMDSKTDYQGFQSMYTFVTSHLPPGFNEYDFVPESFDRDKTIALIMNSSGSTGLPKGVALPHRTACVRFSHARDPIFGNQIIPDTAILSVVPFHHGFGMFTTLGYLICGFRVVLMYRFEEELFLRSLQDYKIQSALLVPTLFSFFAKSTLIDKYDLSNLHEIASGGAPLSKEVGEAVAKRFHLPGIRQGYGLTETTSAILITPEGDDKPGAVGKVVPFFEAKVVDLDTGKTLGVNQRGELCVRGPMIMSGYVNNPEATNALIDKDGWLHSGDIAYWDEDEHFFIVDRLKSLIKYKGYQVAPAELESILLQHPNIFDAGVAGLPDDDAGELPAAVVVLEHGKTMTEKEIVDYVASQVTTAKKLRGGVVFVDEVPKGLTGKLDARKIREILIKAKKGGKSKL
APP 5'UTR act = activators of APP 5'UTR luciferase reporter, primary screen, SH-SY5Y cells. hit rate 1% among 190,000. SH-SY5Y APP 5'UTR luciferase reporter, luminescence; zero percent = DMSO vehicle wells. AID 1276, 2008. activation, % at 2 µM;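 active = activation above a set limit, based on mean plus 3 SD of controls, cut at about 140% in these data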
FLuc stim CS = FLuc activators, initial screening, artefact control for FLuc-dependent activation tests, biochemical, ATPlite luminescence. Luciferin 4-monooxygenase (Photinus pyralis), P08659. ATPlite luciferase biochemical, 10 min; 0 = ATP-free wells, 1 = DMSO control. activation factor at 10 µM. 200,000 tested, under 10 active. AID 1027, 2008;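 active = luciferase activation factor, scaled between plate controls, of at least 2 with compound at 10 µM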
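System: Luciferase/luciferin detection reagent, cell-free biochemical luciferase assay | Medium: PBS buffer for ATP | Dosing: Test compounds dosed from 2 mM stocks in 100% DMSO | Timing: 10 min at ambient temperature | Signal: Luminescence measurement of luciferase light output | Evaluation: Luciferase activation, seen as luminescence increase over controls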
Numbers without * were called inactive; . = no result given.

SMILES	C8 TRAIL sens	PPC-1+TRAIL kill	NF-kB expr up	FLuc inh counter	APP 5'UTR act	FLuc stim CS
CCCOc1ccc(/C=C/C(=O)OCC(=O)N(C)c2c(N)n(Cc3ccccc3)c(=O)[nH]c2=O)cc1OCC	9	.	.	.	.	.
S=C1NC(c2ccccc2)=CC(c2ccccc2)N1 (stereo unspecified)	-18	20	1.2	-2	-6	1
O=C(N/N=C/c1cccc(F)c1)c1ccc(Cl)cc1	23	15	2.7	58*	20	0.4
O=C(c1ccc(Cl)cc1Cl)N1CCc2ccccc21	3	.	.	.	.	.
N#CCn1cnc2sc(-c3ccccc3)cc2c1=O	1	-1	1.7	6	19	0.9
S=C(Nc1ccc(Cl)cc1)c1nc2ccccc2s1	30	26	1.6	2	65	1
Cc1c(-c2nc(N)nc(Nc3ccccc3F)n2)oc2ccccc12	6	10	5.8*	5	176*	1
Cc1ccc(N(Cc2ccccc2)C(=O)Cc2ccc(S(=O)(=O)N3CCOCC3)s2)cc1	-1	.	.	.	.	.
c1cncc(-c2csc(-c3cccnc3)n2)c1	2	.	.	.	.	.
COc1ccc(CNC(=O)CN2C(=O)NC(c3ccccc3)(c3ccccc3)C2=O)cc1	-13	.	.	.	.	.
CC[C@]12c3[nH]c4ccc(Cl)cc4c3CCN1C(=O)[C@@H](CC(=O)NCc1cccc(C(F)(F)F)c1)C[C@@H]2C(=O)N1CCN(C(=O)c2ccco2)CC1	61*	.	.	.	.	.
Cc1ccc(-n2c(C)cc(C(=O)COC(=O)c3ccc[nH]c3=O)c2C)cc1	61*	49	1.6	81*	65	0.2
CCOC(=O)N1CCC(Nc2c(-c3ccc(C)c(C)c3)c(=O)c2=O)CC1	58*	-2	1.2	-8	4	1.1
Cc1ccccc1N1Cc2ccccc2C1=O	-14	.	.	.	.	.
CCOc1ccc(N(CC(=O)NCC2CCCO2)S(=O)(=O)c2ccc(SC)cc2)cc1 (stereo unspecified)	-11	-3	0.99	1	3	1
Cc1cccc(Cn2cnc3c(nnn3Cc3ccccc3F)c2=O)c1	-8	2	1.2	-10	-7	1.1
CN(C)c1ccc(/C=N/N=C2/NC(=O)/C(=C/c3ccc([N+](=O)[O-])cc3)S2)cc1	87*	54*	0.8	89*	6	0.1
CC(C)(C)n1ncc2c(=O)n(CC(=O)NCc3ccc(F)cc3)cnc21	10	23	3.5*	36	169*	0.6
CCn1c(O)c(/C=C2\C=Nc3ccccc32)sc1=O	6	24	3.1	5	154*	0.9
CC(/C=N/NC(=O)c1cccnc1)=C\c1ccccc1	16	37	1.8	65*	21	0.4
O=C(Nc1nc(-c2ccccc2)cs1)c1ccc(N2CCOCC2)c([N+](=O)[O-])c1	83*	42	0.36	-5	-8	1
COc1ccc(O)c(/C=C(\C#N)C(=O)Nc2cccnc2)c1	-11	10	0.96	63*	25	0.4
O=c1[nH]c(/C=C/c2cccc3ccccc23)nc2ccccc12	-2	-4	1.4	-2	16	1
CCOc1ccc(C(=O)CCc2nc3ccccc3s2)cc1	6	14	0.47	-5	39	1
CC(=O)Nc1ccc(Nc2cc(C)nc3c(-c4ccccc4)cnn23)cc1	17	29	0.76	0	165*	1
SMILES	C8 TRAIL sens	PPC-1+TRAIL kill	NF-kB expr up	FLuc inh counter	APP 5'UTR act	FLuc stim CS
CCC(CC)c1nnc(NC(=O)c2cc(-c3ccccc3)nc3ccccc23)s1	-15	-12	1.3	-6	2	1.1
O=C(/C=C/c1ccccc1Cl)Nc1cccc(S(=O)(=O)NC2=NCCCCC2)c1	41	36	0.91	71*	44	0.3
Cc1ccccc1-c1noc(-c2ccccc2C(=O)O)n1	5	-2	.	.	.	.
CC(NC(=O)c1sc2ccccc2c1Cl)C1CCCO1 (stereo unspecified)	36	22	2.1	63*	32	0.4
COc1cccc(Oc2ncnc(N)c2[N+](=O)[O-])c1	7	.	.	.	.	.
CC(=O)Nc1nnc(SCC(=O)Nc2nc(C)cs2)s1	-28	.	.	.	.	.
COc1ccc(-c2cc3c(=O)n(CC(=O)N4CCN(C)CC4)ncn3n2)cc1	59*	.	.	.	.	.
CC1(C(=O)NS(=O)(=O)c2ccc(F)cc2F)CCN1C(=O)C1CCCCC1 (stereo unspecified)	-5	.	.	.	.	.
